Reference: paper PMC7675178 (Journal of medicinal chemistry, 2019)
Each block holds one molecule with its values, some of them ahead of it. Residues, ends and D or L forms follow the SMILES beside them. *: point of attachment. Cbz = O=C(OCc1ccccc1)*; Boc = CC(C)(C)OC(=O)*; OBn = c1ccc(CO*)cc1; OtBu = CC(C)(C)O*

Assays:
[1] = system: H727 cells; test: Cell viability assay; format: cell-based
[2] = system: proteasome chymotrypsin-like (CT-L, β5/β5i) activity; format: biochemical, human; conditions: RPMI8226 cell lysate, Figure 7
In short: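 RPMI 8226 lysate in 20 mM Tris-HCl, 0.5 mM EDTA, 0.035% SDS, pH 8.0, preincubated 1 h with a range of inhibitor concentrations. Suc-LLVY-AMC added at 100 μM final. AMC fluorescence (ex 360/em 460 nm) read each minute for 1 h. Initial slopes normalized to vehicle wells; IC50 from nonlinear regression.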

[3] = biological target: β1i/LMP2 of human 20S immunoproteasome (Homo sapiens, UniProt P28065); test: Enzyme kinetics assay, β1i/LMP2 activity of purified human 20S immunoproteasome; format: biochemical; conditions: 20S purified immunoproteasome, Figure 7
In short: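 Purified human 20S immunoproteasome in pH 8.0 Tris-HCl buffer (0.5 mM EDTA, 0.035% SDS), incubated 1 h with graded inhibitor concentrations. LMP2 activity measured with Ac-PAL-AMC (100 μM final) by AMC fluorescence (360/460 nm) every minute for 1 h. Linear-regression initial rates normalized to vehicle control; IC50 by nonlinear fit.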

[4] = system: Cfz-resistant RPMI8226 cells; test: Cell viability assay; format: cell-based, human
In short: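 Resistant RPMI8226 subline derived by stepwise Cfz exposure up to 80 nM over ~6 months, kept in 80 nM, then grown Cfz-free ~1 week before assay. Parental and resistant cells in RPMI1640/10% FBS, plated 10 000/well; compounds added 24 h after plating. MTS read after 72 h. IC50 by nonlinear regression; triplicates, or three independent experiments for the reference.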

[5] = In vitro metabolic stability in rat liver homogenates; format: in vitro ADME; conditions: 1 μM, 5, 10 and 20 min, 37 °C, Figure 8B
In short: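 Livers from 8-week-old male Sprague-Dawley rats, PBS-washed and homogenized in five-fold volume PBS (pH 7.4) per gram. Homogenate prewarmed to 37 °C, spiked to 1 μM final, n = 3. Samples taken at 0, 5, 10 and 20 min, quenched in four-fold ice-cold acetonitrile with 0.5 μM chlorpropamide internal standard. Remaining drug quantified by LC-MS/MS (positive-ion SRM).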

[6] = system: primary MM cells; test: Cell viability of primary MM cells; format: cell-based, human; conditions: 48 h; for Cytotoxic effects in primary MM samples, Btz-resistant versus PI-naïve: 10 μM, nine samples, Figure 5B,C
In short: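 Bone-marrow aspirates from patients; CD138+ plasma cells isolated by positive bead selection, purity checked by flow cytometry. Donors were six Btz/Cfz-naïve and eight relapsed on Btz. Plated 20 000 cells/well in IMDM with 10% FBS. Exposed to test compound (50 nM or 10 μM) for 48 h. Percentage viable cells measured by CellTiter-Glo luminescence.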

[7] = system: β1i subunit; conditions: cited from earlier work
[8] = system: β5 subunit; conditions: cited from earlier work
[9] = in vivo; cited from earlier work
[10] = 72-h IC50 values, H727 versus H23, Figure 3B

IC50 against CT-L (β5/β5i) activity compared with Cfz [2]: IC50 values similar to that of Cfz
IC50 against β1i activity compared with Cfz [3]: IC50 values similar to that of Cfz
Compound: CC(C)C[C@H](NC(=O)[C@H](CCc1ccccc1)NC(=O)CN1CCOCC1)C(=O)N[C@@H](Cc1ccccc1)C(=O)N[C@@H](CC(C)C)C(=O)[C@@]1(COS(C)(=O)=O)CO1 [Compound 12, ((S)-2-((4S,7S,10S,13S)-10-Benzyl-7-isobutyl-15-methyl-1-morpholino-2,5,8, 11-tetraoxo-4-phenethyl-3,6,9, 12-tetraazahexadecanecarbonyl)oxiran-2-yl)methylmethane-sulfonate]
Potency against H727 cells compared with Cfz ([1]; Cfz-resistant H727 cells, Figure 7): less potent than Cfz

IC50 against CT-L (β5/β5i) activity compared with Cfz [2]: IC50 values similar to that of Cfz
IC50 against β1i activity compared with Cfz [3]: IC50 values similar to that of Cfz
Metabolic stability compared with Cfz [5]: more stable than Cfz
Compound: CC(C)C[C@H](NC(=O)[C@H](CCc1ccccc1)NC(=O)CN1CCOCC1)C(=O)N[C@@H](Cc1ccccc1)C(=O)N[C@@H](CC(C)C)C(=O)[C@@]1(CO)CO1 [Compound 9, (S)-N-((S)-1-((S)-1-((R)-2-(Hydroxymethyl)oxiran-2-yl)-4-methyl-1-oxopentan-2-ylamino)-1-oxo-3-phenylpropan-2-yl)-4-methyl-2-((S)-2-(2-morpholinoacetamido)-4-phenylbutanamido)-pentanamide]
Improvement in potency as compared to Cfz ([4]; Cfz-resistant RPMI8226 cells, Figure 7): almost three-fold improvement in potency

Compound: CCCCCCC(=O)N[C@@H](C)C(=O)N[C@@H](CC(C)C)C(=O)[C@@]1(CO[Si](C)(C)C(C)(C)C)CO1 [UK101]
Cytotoxic effects in primary MM samples, Btz-resistant versus PI-naïve [6]: similar
Inhibition of β1i subunit, concentration range [7]: nanomolar concentration ranges
Inhibition of β5 subunit (CT-L activity), concentration range [8]: micromolar concentration ranges

Compound: CC(C)(C)OC(=O)N[C@@H](CC(=O)OCc1ccccc1)C(=O)N[C@@H](CCCCNC(=O)OCc1ccccc1)C(=O)OC(C)(C)C [reversin 121] (Boc-Asp(OBn)-Lys(Cbz)-OtBu)
Restoration of Cfz sensitivity by P-gp inhibitor ([4]; Cfz-resistant RPMI8226, Supporting Information S2): almost completely restored Cfz sensitivity

Compound: CC(=O)N[C@@H](CSC(=O)[C@]1([C@@H](O)C(C)C)NC(=O)[C@H](C)[C@@H]1O)C(=O)O [lactacystin]
Cytotoxicity in H727 cells compared with H23 cells [1, 10]: not as effective in H727 cells as in H23 cells

Compound: CCCCCCC(=O)N[C@@H](CO)C(=O)N[C@@H](CC(C)C)C(=O)[C@@]1(COCOCCOC)CO1 [UK102]
Cytotoxic effects in primary MM samples, Btz-resistant versus PI-naïve [6]: similar

Compound: CC(C)C[C@H](NC(=O)[C@H](CCc1ccccc1)NC(=O)CN1CCOCC1)C(=O)N[C@@H](Cc1ccccc1)C(=O)N[C@@H](CC(C)C)C(=O)[C@@]1(C)CO1 [Cfz, carfilzomib]
Increase in IC50 values in Cfz-resistant RPMI8226 cells ([4]; versus parental RPMI8226, 72 h MTS, Figure 4A): greater than 35 fold
Sensitivity of primary MM samples, Btz-relapsed versus PI-naïve patients ([6]; 50 nM, 14 donors, Figure 5A): tended to be less responsive to Cfz
Plasma half-lives [9]: less than 1 h

Compound: CC(C)C[C@H](NC(=O)[C@H](Cc1ccccc1)NC(=O)c1cnccn1)B(O)O [Btz, bortezomib]
Cytotoxicity in H727 cells compared with H23 cells ([1]; human, 72 h): comparable cytotoxicity in H727 and H23 cells

Compound: CC(C)C[C@@H](C=O)NC(=O)[C@H](CC(C)C)NC(=O)[C@H](CC(C)C)NC(=O)OCc1ccccc1 [MG-132] (Cbz-Leu-Leu-Leu-aldehyde)
Cytotoxicity in H727 cells compared with H23 cells [1, 10]: comparable cytotoxicity in H727 and H23 cells

Compound: CCCCCCC(=O)N[C@@H](C)C(=O)N[C@@H](CC(C)C)C(=O)[C@@]1(CO)CO1 [Compound 5, N-((S)-1-((S)-1-((R)-2-(Hydroxymethyl)oxiran-2-yl)-4-methyl-1-oxopentan-2-ylamino)-1-oxopropan-2-yl)heptanamide]
Cytotoxic activity in cancer cell lines relative to UK101 ([1]; H23, H727 and Cfz-resistant RPMI8226 cells, MTS, Figure 6B): considerably improved the cytotoxic activity
